Reference: ChEMBL document CHEMBL1221337, “The unsaturated acyclic nucleoside analogues bearing a sterically constrained (Z)-4'-benzamido-2'-butenyl moiety: Synthesis, X-ray crystal structure study, cytostatic and antiviral activity evaluations” (Bioorg Med Chem, 2010)
The source made the active and inactive calls. The calls are words filed in the database; no cut-off is given here.

What was measured:
[1] = system: Human respirovirus 3; test: Antiviral activity against Parainfluenza 3 infected in Vero cells assessed as inhibition of virus-induced cytopathicity; type: functional, organism-based
In short: (§1)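 Confluent cell monolayers in 96-well plates were inoculated with 100 CCID50 of virus. After 1 h adsorption, residual virus was removed. Cultures were then incubated with test compound at varying concentrations (200, 40, 8... µM). Viral cytopathicity was scored once it reached completion in untreated infected controls. Host cells: HEL for HSV-1 KOS and HSV-2 G; Vero for the Vero lines; HeLa for the HeLa lines.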

[2] = system: SK-BR-3; test: Cytotoxicity against human SK-BR-3 cells after 72 hrs by MTT assay; type: functional, cell-based; settings: SK-BR-3, 72 h
In short: (§2)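 Adherent cells were plated at 3000–6000 cells/well on day 0, according to doubling time. Compound was added as five 10-fold dilutions (1 × 10⁻⁸–1 × 10⁻⁴ M), with DMSO ≤0.1%, and incubated 72 h. Read-out was MTT absorbance converted to percentage growth versus untreated wells on the same plate. IC50 was obtained by linear regression between bracketing concentrations; the highest concentration was reported as ">" if not reached. Quadruplicates, three experiments.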

[3] = system: Vaccinia virus; test: Antiviral activity against Vaccinia virus infected in HEL cells assessed as inhibition of virus-induced cytopathicity; type: functional, organism-based; settings: Orthopoxvirus vaccinia
[4] = system: Mammalian orthoreovirus 1; test: Antiviral activity against Reovirus 1 infected in Vero cells assessed as inhibition of virus-induced cytopathicity; type: functional, organism-based; in short: as §1
[5] = system: HeLa; test: Cytotoxicity against human HeLa cells assessed as cell viability after 3 days by coulter counting; type: cell-based; settings: 72 h
[6] = system: Vero; test: Cytotoxicity against african green monkey Vero cells assessed as cell viability after 3 days by coulter counting; type: cell-based; settings: chlorocebus sabaeus, 72 h
[7] = system: Vesicular stomatitis virus; test: Antiviral activity against Vesicular stomatitis virus infected in human HeLa cells assessed as inhibition of virus-induced cytopathicity; type: functional, organism-based
In short: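 Confluent HeLa cultures were infected with 100 CCID50 of virus. Unadsorbed virus was removed after 1 h, and compound was added at serial concentrations (200, 40, 8…). Viral cytopathic effect was read when untreated virus-infected control wells reached full cytopathicity.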

[8] = system: Human alphaherpesvirus 2; test: Antiviral activity against HSV2 G infected in HEL cells assessed as inhibition of virus-induced cytopathicity; type: functional, organism-based; settings: strain G; in short: as §1
[9] = system: Coxsackievirus B4; test: Antiviral activity against Coxsackievirus B4 infected in Vero cells assessed as inhibition of virus-induced cytopathicity; type: functional, organism-based; in short: as §1
[10] = system: Sindbis virus; test: Antiviral activity against Sindbis virus infected in Vero cells assessed as inhibition of virus-induced cytopathicity; type: functional, organism-based; in short: as §1
[11] = system: HEp-2; test: Cytotoxicity against human Hep2 cells after 72 hrs by MTT assay; type: functional, cell-based; settings: HEp-2, 72 h; in short: as §2
[12] = system: Punta Toro virus; test: Antiviral activity against Punta Toro virus infected in Vero cells assessed as inhibition of virus-induced cytopathicity; type: functional, organism-based; in short: as §1
[13] = system: Human alphaherpesvirus 1; test: Antiviral activity against HSV1 KOS infected in HEL cells assessed as inhibition of virus-induced cytopathicity; type: functional, organism-based; in short: as §1
[14] = system: Coxsackievirus B4; test: Antiviral activity against Coxsackievirus B4 infected in human HeLa cells assessed as inhibition of virus-induced cytopathicity; type: functional, organism-based; in short: as §1
[15] = system: MDCK; test: Cytotoxicity against MDCK cells assessed as cell viability after 3 days by coulter counting; type: cell-based, Canis lupus familiaris; settings: dog, 72 h
[16] = system: Influenza B virus; test: Antiviral activity against influenza B virus infected in MDCK cells assessed as inhibition of virus-induced cytopathicity; type: functional, organism-based
In short: (§3)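 MDCK cells, nearly confluent in microtiter plates, were infected with 100 CCID50 per well. After 1 h adsorption, the inoculum was washed off. Cells were incubated with graded compound concentrations (200, 40, 8…). Cytopathicity was recorded at completion in untreated infected controls.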

[17] = Cytotoxicity against human WI38 cells after 72 hrs by MTT assay; type: cell-based; settings: WI-38, 72 h; in short: as §2
[18] = system: Influenza A virus; test: Antiviral activity against influenza A virus H1N1; H3N2 infected in MDCK cells assessed as inhibition of virus-induced cytopathicity; type: functional, organism-based; in short: as §3
[19] = system: Vesicular stomatitis virus; test: Antiviral activity against Vesicular stomatitis virus infected in HEL cells assessed as inhibition of virus-induced cytopathicity; type: functional, organism-based
[20] = system: HeLa; test: Cytotoxicity against human HeLa cells after 72 hrs by MTT assay; type: functional, cell-based; in short: as §2
[21] = system: HEL; test: Cytotoxicity against HEL cells assessed as cell viability after 3 days by coulter counting; type: cell-based; settings: human, 72 h
In short: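 HEL cells were seeded at 5 × 10³ cells/well and allowed to proliferate 24 h. Medium with test compound at different concentrations was then added, and cells were incubated 3 days at 37 °C. Cell number was counted by Coulter counter. CC50 (50% reduction in cell number versus untreated controls) was read from plots of cell number (% of control) against concentration.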

[22] = system: Respiratory syncytial virus; test: Antiviral activity against Respiratory syncytial virus infected in human HeLa cells assessed as inhibition of virus-induced cytopathicity; type: functional, organism-based; in short: as §1
[23] = system: SW-620; test: Cytotoxicity against human SW620 cells after 72 hrs by MTT assay; type: functional, cell-based; settings: SW-620, 72 h; in short: as §2
[24] = system: MIA PaCa-2; test: Cytotoxicity against human MIAPaCa2 cells after 72 hrs by MTT assay; type: functional, cell-based; settings: MIA PaCa-2, 72 h; in short: as §2
[25] = system: MCF7; test: Cytotoxicity against human MCF7 cells after 72 hrs by MTT assay; type: functional, cell-based; settings: MCF7, 72 h; in short: as §2

SMILES	inhibition [1]	IC50 [2]	inhibition [3]	inhibition [4]	Activity [5]	Activity [6]	inhibition [7]	inhibition [8]	inhibition [9]	inhibition [10]	IC50 [11]	inhibition [12]	inhibition [13]	inhibition [14]	Activity [15]	inhibition [16]	IC50 [17]	inhibition [18]	inhibition [19]	IC50 [20]	further results
Nc1ccn(C/C=C\CNC(=O)c2ccc(F)cc2)c(=O)n1	inactive	> 100 µM	inactive	inactive	Non-toxic	Non-toxic	inactive	inactive	inactive	inactive	> 100 µM	inactive	inactive	inactive	Non-toxic	inactive	4 µM	inactive	inactive	> 100 µM	Activity [21]: Non-toxic; inhibition [22]: inactive; IC50 [23]: > 100 µM; IC50 [24]: > 100 µM; IC50 [25]: > 100 µM
Nc1ccn(C/C=C\CNC(=O)c2ccccc2)c(=O)n1	inactive	72 µM	inactive	inactive	Non-toxic	Non-toxic	inactive	inactive	inactive	inactive	> 100 µM	inactive	inactive	inactive	Non-toxic	inactive	4.2 µM	inactive	inactive	> 100 µM	Activity [21]: Non-toxic; inhibition [22]: inactive; IC50 [23]: > 100 µM; IC50 [24]: > 100 µM; IC50 [25]: 31.4 µM
O=C(NC/C=C\Cn1ccc(=O)[nH]c1=O)c1ccc(F)cc1	inactive	> 100 µM	inactive	inactive	Non-toxic	Non-toxic	inactive	inactive	inactive	inactive	> 100 µM	inactive	inactive	inactive	Non-toxic	inactive	> 100 µM	inactive	inactive	> 100 µM	Activity [21]: Non-toxic; inhibition [22]: inactive; IC50 [23]: > 100 µM; IC50 [24]: > 100 µM; IC50 [25]: 2.7 µM
